Experimental data of several laboratories.
Aldo-keto reductase family 1 member B1: Aldo-keto reductase family 1 member B1 (Bos taurus, UniProt P16116)
FLT3: Receptor-type tyrosine-protein kinase FLT3 (FLT3, Homo sapiens, UniProt P36888)
DHFR: Dihydrofolate reductase (DHFR, Homo sapiens, UniProt P00374)

| target | test | conditions | IC50 [µM] | Structure (SMILES) |
| --- | --- | --- | --- | --- |
| Aldo-keto reductase family 1 member B1 | enzyme activity, inhibitor, absorbance | – | 5.96 | C/C(=N/N=c1/scc(-c2ccc(Br)cc2)n1-c1ccccc1)c1ccc2c(c1)OCCO2 |
| Fatty-acid amide hydrolase 1 (FAAH, Homo sapiens, UniProt O00519) | enzyme activity, inhibitor | cell membranes | 0.209 | O=C(Oc1nsnc1N1CCN(c2ccccc2)CC1)N1CCCCC1 |
| FLT3 | enzyme activity, inhibitor | – | 0.0475 | CCNc1ccnc(Nc2cccc(-c3cccnc3)c2)n1 |
| 5-hydroxytryptamine receptor 2C (HTR2C, Homo sapiens, UniProt P28335) | ligand displacement, radioligand | – | 0.003 | COc1cc(OC)c(C(=O)CCCCN2CCC3(CC2)NC(=O)NC3=O)cc1NS(=O)(=O)c1ccc(C(F)(F)F)cc1 |
| FLT3 | enzyme activity, inhibitor | – | 2.59 | c1cc(Nc2nccc(NC3CCCCC3)n2)cc(C2CC2)c1 |
| Tyrosine-protein kinase receptor Tie-1 (TIE1, Homo sapiens, UniProt P35590) | enzyme activity in cells, inhibitor | – | > 1 | Cc1ccc(C(=O)Nc2ccc(Oc3cc4cnn(C)c4cc3-c3cn[nH]c3)c(F)c2)c(=O)n1-c1ccc(F)cc1 |
| Tyrosine-protein kinase receptor TYRO3 (TYRO3, Homo sapiens, UniProt Q06418) | enzyme activity, inhibitor | – | 0.927 | Nc1nc(Nc2ccc3c(c2)CC[C@@H](N2CCCC2)CC3)nn1-c1cc2c(nn1)-c1ccccc1CCC2 |
| Calcium/calmodulin-dependent protein kinase type II subunit alpha (CAMK2A, Homo sapiens, UniProt Q9UQM7) | cell-free assay, inhibitor | – | > 10 | CC(C)(C)n1nc(-c2cnc3cc(OC4CC4)ccc3c2)c(C(N)=O)c1N |
| Prostaglandin G/H synthase 1 (PTGS1, Homo sapiens, UniProt P23219) | enzyme activity, inhibitor | – | ~4.5 | CN(C)c1ccc(Nc2nc(-c3ccncc3)nc3c2CC(N)CC3)cc1 (stereo not shown) |
| Mitogen-activated protein kinase 11 (MAPK11, Homo sapiens, UniProt Q15759) | enzyme activity, inhibitor | – | > 0.5 | COc1ccc2c(Oc3ccc4c(C(=O)Nc5ccccc5N)cccc4c3)ccnc2c1 |
| DHFR | enzyme activity, inhibitor | – | 10.6 | Clc1ccc(Cn2c(-c3ccc(Cl)cc3)nc3ccccc32)cc1 |
| FLT3 | enzyme activity, inhibitor | – | 0.213 | CC(C)Nc1ccnc(Nc2ccc(C(N)=O)cc2)n1 |
| Aldo-keto reductase family 1 member B1 | enzyme activity, inhibitor, absorbance | – | 4.4 | CC(=N/N=c1\scc(-c2ccc(Br)cc2)n1-c1ccccc1)C12CC3CC(CC(C3)C1)C2 |
| FLT3 | enzyme activity, inhibitor | – | 0.008 | c1cncc(-c2cccc(Nc3nccc(NC4CCNCC4)n3)c2)c1 |
| Casein kinase I isoform delta (CSNK1D, Homo sapiens, UniProt P48730) | enzyme activity, inhibitor | – | 1.77 | CN1CCN(c2ccc(Nc3ncc4cc(C#N)c(=O)n(C5CCCC5)c4n3)cc2)CC1 |
| Aurora kinase A (AURKA, Homo sapiens, UniProt O14965) | enzyme activity, inhibitor | – | 0.00038 | Cc1cnc(-c2ccc(-c3ccc(NC(=O)Nc4c(F)cc(F)cc4F)cc3F)c3c2C(=O)NC3)[nH]1 |
| DHFR | enzyme activity, inhibitor | – | 2000 | N[C@H](Cc1c[nH]c2ccccc12)C(=O)O |
| FLT3 | enzyme activity, inhibitor | – | 0.978 | COC(=O)c1cccc(Nc2nccc(NC3CCCCC3)n2)c1 |
| Formamidopyrimidine-DNA glycosylase (Escherichia coli, UniProt P05523) | enzyme activity, inhibitor | – | > 100 | O=C(Nc1ccc(Cl)cc1)N1CCC(n2c(=O)[nH]c3c(Br)cccc32)CC1 |
| FLT3 | enzyme activity, inhibitor | – | < 0.006 | CC[C@@H](C)Nc1ccnc(Nc2cccc(-c3cccnc3)c2)n1 |
| Gastrin/cholecystokinin type B receptor (CCKBR, Homo sapiens, UniProt P32239) | ligand displacement, radioligand | – | 0.00351 | CSCC[C@H](NC(=O)[C@H](Cc1c[nH]c2ccccc12)NC(=O)CNC(=O)[C@H](Cc1ccc(O)cc1)NC(=O)[C@H](C)NC(=O)[C@@H](CCC(=O)O)NC(=O)CN1CCN(CC(=O)O)CCN(CC(=O)O)CCN(CC(=O)O)CC1)C(=O)N[C@@H](CC(=O)O)C(=O)N[C@@H](Cc1cccc2ccccc12)C(N)=O |
| DHFR | enzyme activity, inhibitor | – | > 250 | O=C(O)c1ccc2nc(-c3ccc(OCc4ccccc4COc4ccc(-c5nc6ccc(C(=O)O)cc6[nH]5)cc4)cc3)[nH]c2c1 |
